Calls of active or inactive are those of the source. The calls are words filed in the database; no cut-off is given here.
What was measured:
[1] = Antioxidant activity assessed as DPPH scavenging activity at 100 ug/mL; assay type: functional
[2] = tested on: HUVEC; experiment: Cytoprotective activity against H2O2-induced cell injury in HUVEC cells at 5 ug/mL after 4 hrs […]; assay type: functional, cell-based; conditions: Homo sapiens
[3] = Antioxidant activity assessed as DPPH scavenging activity after 4 hrs […]; assay type: functional
[4] = tested on: HUVEC; experiment: Cytoprotective activity against H2O2-induced cell injury in HUVEC cells; assay type: functional, cell-based; conditions: Homo sapiens
Outline: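 Cytoprotection was measured in human umbilical vein endothelial cells (HUVEC) injured with hydrogen peroxide and reported as EC50.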

| Compound | Activity [1] | Activity [2] | IC50 [3] [µM] | EC50 [4] [µM] |
| --- | --- | --- | --- | --- |
| COc1ccc(Cc2cccc(Cl)c2)cc1OC | inactive | inactive | – | – |
| Oc1cc(Br)c(Cc2ccc(O)c(Br)c2)cc1O | – | – | 87.4 | 13 |
| Oc1ccc(Cc2c(Cl)c(O)c(O)c(O)c2Cl)cc1O | – | inactive | 102 | – |
| COc1ccc(C(=O)c2ccc(Cl)cc2)cc1OC | inactive | inactive | – | – |
| COc1ccc(C(=O)c2c(Cl)c(OC)c(OC)c(OC)c2Cl)cc1OC | inactive | inactive | – | – |
| COc1cc(Br)c(Cc2ccccc2)cc1OC | inactive | inactive | – | – |
| COc1ccc(C(=O)c2c(Br)c(OC)c(OC)c(OC)c2Br)cc1OC | inactive | inactive | – | – |
| COc1ccc(C(=O)c2cc(OC)c(OC)cc2Br)cc1Br | inactive | inactive | – | – |
| O=C(c1ccc(Cl)cc1)c1ccc(O)c(O)c1 | – | – | 103 | 8.9 |
| Cc1cc(C(C)(C)C)c(O)c(C(C)(C)C)c1 [BUTYLATED HYDROXYTOLUENE] | – | – | 169 | – |
| COc1ccc(Cc2ccccc2Cl)cc1OC | inactive | inactive | – | – |
| O=C(c1ccc(O)c(O)c1)c1c(Br)c(O)c(O)c(O)c1Br | – | inactive | 96.2 | – |
| COc1cc(C(=O)c2ccccc2)c(Br)c(Br)c1OC | inactive | inactive | – | – |
| COc1cc(Br)c(C(=O)c2cc(Br)ccc2OC)cc1OC | inactive | inactive | – | – |
| Oc1ccc(Cc2ccccc2Cl)cc1O | – | inactive | 131 | – |
| Oc1ccc(Cc2c(Br)c(O)c(O)c(O)c2Br)cc1O | – | inactive | 84.2 | – |
| O=C(c1ccccc1)c1cc(O)c(O)cc1Br | – | – | 84 | 11.5 |
| COc1ccc(Cc2c(Cl)c(OC)c(OC)c(OC)c2Cl)cc1OC | inactive | inactive | – | – |
| COc1ccc(Br)cc1Cc1cc(OC)c(OC)cc1Br | inactive | inactive | – | – |

| Compound | Activity [1] | Activity [2] | IC50 [3] [µM] | EC50 [4] [µM] |
| --- | --- | --- | --- | --- |
| Oc1cc(Br)c(Cc2ccccc2)cc1O | – | – | 164 | 12.2 |
| O=c1c(O)c(-c2ccc(O)c(O)c2)oc2cc(O)cc(O)c12 [QUERCETIN] | – | – | – | 18 |
| O=C(c1ccc(O)c(O)c1)c1ccccc1Cl | – | inactive | 113 | – |
| COc1cc(Cc2ccccc2)c(Br)c(Br)c1OC | inactive | inactive | – | – |
| Oc1ccc(Cc2ccc(Cl)cc2)cc1O | – | – | 202 | 8.8 |
| O=C(c1ccccc1)c1cc(O)c(O)c(Br)c1Br | – | – | 87.7 | 0.8 |
| O=C(c1cc(Br)ccc1O)c1cc(O)c(O)cc1Br | – | – | 79.6 | 0.4 |
| O=C(c1ccc(O)c(O)c1)c1c(Cl)c(O)c(O)c(O)c1Cl | – | inactive | 87.3 | – |
| O=C(c1ccc(O)c(Br)c1)c1cc(O)c(O)cc1Br | – | – | 61.6 | 2 |
| Oc1cc(Br)c(Cc2cc(Br)ccc2O)cc1O | – | – | 88.5 | 1.1 |
| O=C(c1cccc(Cl)c1)c1ccc(O)c(O)c1 | – | – | 110 | 5 |
| COc1ccc(C(=O)c2ccccc2)cc1OC | inactive | inactive | – | – |
| COc1ccc(Cc2cc(OC)c(OC)cc2Br)cc1Br | inactive | inactive | – | – |
| COc1cc(Br)c(C(=O)c2ccccc2)cc1OC | inactive | inactive | – | – |
| COc1ccc(Cc2ccc(Cl)cc2)cc1OC | inactive | inactive | – | – |
| Oc1cc(Cc2ccccc2)c(Br)c(Br)c1O | – | – | 88 | 3.9 |
| Oc1ccc(Cc2cccc(Cl)c2)cc1O | – | inactive | 223 | – |
| COc1ccc(Cc2c(Br)c(OC)c(OC)c(OC)c2Br)cc1OC | inactive | inactive | – | – |

— ChEMBL document CHEMBL1177806, “Synthesis and biological activity of halophenols as potent antioxidant and cytoprotective agents” (Bioorg Med Chem Lett, 2010)
